Experimental data from ChEMBL document CHEMBL1146639, “Synthesis and evaluation of nonpeptide substituted spirobenzazepines as potent vasopressin antagonists” (Bioorg Med Chem Lett, 2004).
Converted amounts (≈) assume the structure as drawn.

Key:
Vasopressin V2 receptor [1] = molecular target: T1, Vasopressin V2 receptor (Homo sapiens, UniProt P30518); assay: Binding affinity measured by inhibition of 3[H] AVP binding to cloned human vasopressin V2 receptor
How it was run: (§1)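 Radioligand binding: inhibition of [3H]AVP binding to cloned human V1a or V2 receptors; IC50 in nM.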

Vasopressin V2 receptor [2] = molecular target: T1, Vasopressin V2 receptor; assay: Evaluated for accumulation of cAMP in transfected HEK293 cells expressing human vasopressin V2 receptor; assay type: functional, cell-based
How it was run: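 Functional V2 assay: cAMP accumulation measured in transfected HEK-293 cells expressing human V2 receptor; IC50 in nM.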

Vasopressin V1a receptor [3] = molecular target: T2, Vasopressin V1a receptor (Homo sapiens, UniProt P37288); assay: Binding affinity measured by inhibition of 3[H] AVP binding to cloned human vasopressin V1a receptor; how it was run: as §1
T2 sequence (P37288 whole entry): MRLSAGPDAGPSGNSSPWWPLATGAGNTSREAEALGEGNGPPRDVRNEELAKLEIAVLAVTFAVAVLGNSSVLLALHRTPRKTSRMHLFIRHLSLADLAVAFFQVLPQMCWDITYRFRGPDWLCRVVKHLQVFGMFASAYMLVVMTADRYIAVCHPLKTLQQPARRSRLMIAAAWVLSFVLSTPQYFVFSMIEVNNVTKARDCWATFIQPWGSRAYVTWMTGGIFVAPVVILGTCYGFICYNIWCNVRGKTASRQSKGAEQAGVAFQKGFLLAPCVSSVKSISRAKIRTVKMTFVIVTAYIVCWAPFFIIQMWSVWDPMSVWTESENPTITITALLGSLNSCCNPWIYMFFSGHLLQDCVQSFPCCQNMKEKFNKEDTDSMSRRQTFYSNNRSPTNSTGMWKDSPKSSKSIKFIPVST

Vasopressin V1a receptor [4] = molecular target: T2, Vasopressin V1a receptor; assay: Evaluated for intracellular calcium mobilization in HEK293 cells transfected to express human vasopressin V1a receptor; assay type: functional, cell-based
How it was run: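 Functional V1a assay: intracellular calcium mobilization measured in HEK-293 cells transfected to express human V1a receptor; IC50 in nM.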

[5] = Half-life determined by human liver microsome stability assay at a concentration of 5 uM; assay type: ADME; conditions: liver microsomes
[6] = Apparent volume of distribution when 3 mg/Kg dose was administered intravenously; assay type: ADME, organism-based; conditions: rat, in vivo, iv, read-out: Volume distribution
How it was run: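 Rats given a single intravenous dose of 3 mg/kg. Apparent volume of distribution reported in […].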

[7] = Maximum plasma concentration was evaluated in rats at an intravenous dose of 3 mg/kg; assay type: ADME, organism-based; parameters: dose 3 mg/kg, route intravenous; conditions: rat
[8] = Maximum plasma concentration was evaluated in rats at an oral dose of 30 mg/kg; assay type: ADME, organism-based; parameters: dose 30 mg/kg, route oral; conditions: rat
How it was run: (§2)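 Rats given a single oral dose of 30 mg/kg. Cmax, Tmax, terminal half-life and absolute oral bioavailability determined.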

[9] = Bioavailability was evaluated in rats at an oral dose of 30 mg/kg; assay type: ADME, organism-based; conditions: rat, in vivo; how it was run: as §2
[10] = Half-life was evaluated in rats at an intravenous dose of 3 mg/kg; assay type: ADME, organism-based; parameters: dose 3 mg/kg, route intravenous; conditions: rat, in vivo
[11] = Area under the curve was evaluated at an intravenous dose of 3 mg/kg; assay type: ADME, organism-based; parameters: dose 3 mg/kg, route intravenous; conditions: rat, in vivo
[12] = Area under the curve was evaluated at an oral dose of 30 mg/kg; assay type: ADME, organism-based; parameters: dose 30 mg/kg, route oral; conditions: rat, in vivo
[13] = Partition coefficient (logP); assay type: physicochemical; conditions: octanol/water
[14] = Solubility measured at pH 2; assay type: physicochemical; conditions: buffer
[15] = Solubility measured at pH 7.4; assay type: physicochemical; conditions: buffer
Vasopressin V1a receptor [16] = molecular target: T3, Vasopressin V1a receptor (Rattus norvegicus, UniProt P30560); assay: Evaluated for binding affinity towards vasopressin receptor V1a in rat
T3 sequence (P30560 whole entry): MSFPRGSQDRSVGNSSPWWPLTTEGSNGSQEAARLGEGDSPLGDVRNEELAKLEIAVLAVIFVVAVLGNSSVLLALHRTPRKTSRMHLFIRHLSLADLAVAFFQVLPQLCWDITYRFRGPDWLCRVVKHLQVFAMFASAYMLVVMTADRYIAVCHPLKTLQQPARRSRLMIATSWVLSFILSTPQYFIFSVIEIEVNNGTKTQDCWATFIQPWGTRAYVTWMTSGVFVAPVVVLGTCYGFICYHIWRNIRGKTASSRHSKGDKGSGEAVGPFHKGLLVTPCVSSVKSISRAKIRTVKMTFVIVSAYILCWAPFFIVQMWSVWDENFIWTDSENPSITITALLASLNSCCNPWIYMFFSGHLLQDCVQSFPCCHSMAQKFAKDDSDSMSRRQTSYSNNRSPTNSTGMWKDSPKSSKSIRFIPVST
How it was run: (§3)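 Binding IC50 measured in cells transfected with rat V1a or rat V2 receptors.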

[17] = Time to reach maximum plasma concentration was evaluated at an oral dose of 30 mg/kg; assay type: ADME, organism-based; parameters: dose 30 mg/kg, route oral; conditions: rat; how it was run: as §2
Vasopressin V2 receptor [18] = molecular target: Vasopressin V2 receptor (Rattus norvegicus, UniProt Q00788); assay: Evaluated for binding affinity towards vasopressin V2 receptor in rat; how it was run: as §3
Sequence of Vasopressin V2 receptor (Rattus norvegicus, UniProt Q00788) (Q00788 whole entry): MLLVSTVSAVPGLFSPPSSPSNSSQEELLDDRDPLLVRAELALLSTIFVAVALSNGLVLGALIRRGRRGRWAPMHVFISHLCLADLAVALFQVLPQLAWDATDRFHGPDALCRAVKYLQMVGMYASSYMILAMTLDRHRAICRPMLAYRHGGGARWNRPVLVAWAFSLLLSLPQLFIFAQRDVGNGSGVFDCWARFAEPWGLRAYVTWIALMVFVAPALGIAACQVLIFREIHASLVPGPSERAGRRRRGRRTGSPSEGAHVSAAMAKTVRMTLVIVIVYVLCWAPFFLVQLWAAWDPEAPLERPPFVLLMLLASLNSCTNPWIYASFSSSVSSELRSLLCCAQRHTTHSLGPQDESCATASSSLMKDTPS

[19] = Half-life was evaluated in rats at an oral dose of 30 mg/kg; assay type: ADME, organism-based; parameters: dose 30 mg/kg, route oral; conditions: rat, in vivo; how it was run: as §2
Vasopressin V1a receptor [20] = molecular target: T3, Vasopressin V1a receptor; assay: Evaluated for binding affinity towards vasopressin V1a receptor in rat; how it was run: as §3
Vasopressin V1a receptor [21] = molecular target: T2, Vasopressin V1a receptor; assay: Binding affinity measured by inhibition of 3[H] AVP binding to cloned human vasopressin V1a receptor (Compound 7o)
How it was run: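 Displacement of [3H]AVP from cloned human V1a receptor; IC50 from inhibition of radioligand binding.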

Vasopressin V1a receptor [22] = molecular target: T2, Vasopressin V1a receptor; assay: Evaluated for intracellular calcium mobilization in HEK- 293 cells transfected to express human vasopressin V1a receptor (Compound 7o); assay type: functional, cell-based, HEK293
How it was run: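 Antagonism measured as inhibition of intracellular calcium mobilization in HEK-293 cells transfected with human V1a receptor; IC50 reported.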

T1 sequence (P30518 whole entry): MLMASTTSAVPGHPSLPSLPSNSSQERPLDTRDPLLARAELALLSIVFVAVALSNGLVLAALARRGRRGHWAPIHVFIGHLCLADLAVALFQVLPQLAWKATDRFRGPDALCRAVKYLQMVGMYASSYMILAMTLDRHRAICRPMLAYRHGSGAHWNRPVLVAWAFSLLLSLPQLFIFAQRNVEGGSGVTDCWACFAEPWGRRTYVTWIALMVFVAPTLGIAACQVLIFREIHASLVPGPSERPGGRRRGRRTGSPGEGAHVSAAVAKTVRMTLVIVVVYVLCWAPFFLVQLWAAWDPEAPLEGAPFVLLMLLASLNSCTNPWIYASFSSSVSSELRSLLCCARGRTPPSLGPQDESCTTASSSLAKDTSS

Question: What does the source list for CN(C)CCCNC(=O)C1=CC2(CC1)CCN(C(=O)c1ccc(NC(=O)c3ccccc3-c3ccccc3)cc1)c1ccccc1C2 (stereo not drawn)?
Answer: IC50 (Vasopressin V2 receptor [1]): 16 nM; IC50 (Vasopressin V2 receptor [2]): 20 nM; IC50 (Vasopressin V1a receptor [3]): 5 nM; IC50 (Vasopressin V1a receptor [4]): 29 nM

Question: For O=C(NCCN1CCCC1)C1=CC2(CC1)CCN(C(=O)c1ccc(NC(=O)c3ccccc3F)cc1)c1ccccc1C2 (stereo not drawn), which IC50 (Vasopressin V2 receptor [1]) is on record?
Answer: > 1000 nM

Question: And the IC50 (Vasopressin V2 receptor [2])?
Answer: > 1000 nM

Question: What about the IC50 (Vasopressin V1a receptor [3]) of the same compound?
Answer: 8 nM

Question: And the IC50 (Vasopressin V1a receptor [4])?
Answer: 155 nM

Question: What does the source list for O=C(NCCN1CCOCC1)C1=CC2(CC1)CCN(C(=O)c1ccc(NC(=O)c3ccccc3F)cc1)c1ccccc1C2 (stereo not drawn)?
Answer: IC50 (Vasopressin V2 receptor [1]): > 1000 nM; IC50 (Vasopressin V1a receptor [3]): 4 nM

Question: What does the source list for CN(C)CCNC(=O)C1=C[C@@]2(CC1)CCN(C(=O)c1ccc(NC(=O)c3ccccc3F)cc1)c1ccccc1C2 (single isomer, unassigned)?
Answer: half-life at 5 µM [5]: 0.717 h; Vd [6]: 6.67 L/kg; Cmax [7]: 1800 nM; Cmax [8]: 1100 nM; bioavailability [9]: 42%; half-life [10]: 4.35 h; AUC [11]: 1.68 µM·h; AUC [12]: 7.04 µM·h; logP [13]: 2.45; solubility [14]: 320 µg/mL (≈ 577 µM); solubility [15]: 70 µg/mL (≈ 126 µM); IC50 (Vasopressin V2 receptor [1]): 341 nM; IC50 (Vasopressin V2 receptor [2]): 646 nM; IC50 (Vasopressin V1a receptor [3]): 4 nM; IC50 (Vasopressin V1a receptor [16]): 433 nM; IC50 (Vasopressin V1a receptor [4]): 78 nM; Tmax [17]: 4.67 h; IC50 (Vasopressin V2 receptor [18]): 444 nM; half-life [19]: 4.15 h

Question: Which IC50 (Vasopressin V2 receptor [2]) does the source give for CN(C)CCNC(=O)C1=CC2(CC1)CCN(C(=O)c1ccc(NC(=O)c3ccccc3-c3ccccc3)cc1)c1ccccc1C2 (stereo not drawn) here?
Answer: 100 nM

Question: With CN(C)CCNC(=O)C1=CC2(CC1)CCN(C(=O)c1ccc(NC(=O)c3ccccc3F)cc1)c1ccccc1C2 (stereo not drawn) as the compound, how does the IC50 (Vasopressin V2 receptor [1]) read?
Answer: > 1000 nM

Question: What about the IC50 (Vasopressin V2 receptor [2]) of the same compound?
Answer: > 1000 nM

Question: Which half-life at 5 µM [5] does the source give for CN(C)CCNC(=O)C1=C[C@]2(CC1)CCN(C(=O)c1ccc(NC(=O)c3ccccc3-c3ccccc3)cc1)c1ccccc1C2 here?
Answer: 1.08 h

Question: What about the Vd [6] of the same compound?
Answer: 6.84 L/kg

Question: And the Cmax [7]?
Answer: 2660 nM

Question: And the Cmax [8]?
Answer: 790 nM

Question: And the bioavailability [9]?
Answer: 22%

Question: What about the half-life [10] of the same compound?
Answer: 1.68 h

Question: And the AUC [11]?
Answer: 2.06 µM·h

Question: And the AUC [12]?
Answer: 4.57 µM·h

Question: And the logP [13]?
Answer: 3.63

Question: And the solubility [14]?
Answer: 160 µg/mL (≈ 261 µM)

Question: What about the solubility [15] of the same compound?
Answer: 40 µg/mL (≈ 65.3 µM)

Question: What about the IC50 (Vasopressin V2 receptor [1]) of the same compound?
Answer: 8 nM

Question: And the IC50 (Vasopressin V2 receptor [2])?
Answer: 36 nM

Question: And the IC50 (Vasopressin V1a receptor [3])?
Answer: 2 nM

Question: And the IC50 (Vasopressin V1a receptor [20])?
Answer: 33 nM

Question: What about the IC50 (Vasopressin V1a receptor [4]) of the same compound?
Answer: 45 nM

Question: What about the Tmax [17] of the same compound?
Answer: 4 h

Question: And the half-life [19]?
Answer: 6.47 h

Question: For O=C(NCCO)C1=CC2(CC1)CCN(C(=O)c1ccc(NC(=O)c3ccccc3-c3ccccc3)cc1)c1ccccc1C2 (stereo not drawn), which IC50 (Vasopressin V2 receptor [2]) is on record?
Answer: 170 nM

Question: What does the source list for O=C(NCCO)C1=CC2(CC1)CCN(C(=O)c1ccc(NC(=O)c3ccccc3F)cc1)c1ccccc1C2 (stereo not drawn)?
Answer: IC50 (Vasopressin V2 receptor [1]): > 1000 nM; IC50 (Vasopressin V2 receptor [2]): > 1000 nM

Question: What does the source list for Cc1ccc(F)cc1C(=O)Nc1ccc(C(=O)N2CCC3(C=C(C(=O)NCCCN(C)C)CC3)Cc3ccccc32)cc1 (stereo not drawn)?
Answer: IC50 (Vasopressin V2 receptor [2]): 31 nM; IC50 (Vasopressin V1a receptor [4]): 4 nM

Question: Which IC50 (Vasopressin V2 receptor [1]) does the source give for Cc1ccc(F)cc1C(=O)Nc1ccc(C(=O)N2CCC3(C=C(C(=O)NCCN(C)C)CC3)Cc3ccccc32)cc1 (stereo not drawn) here?
Answer: 20 nM

Question: And the IC50 (Vasopressin V2 receptor [2])?
Answer: 105 nM

Question: And the IC50 (Vasopressin V1a receptor [4])?
Answer: 65 nM

Question: For Cc1ccc(F)cc1C(=O)Nc1ccc(C(=O)N2CCC3(C=C(C(=O)NCCN4CCCC4)CC3)Cc3ccccc32)cc1 (stereo not drawn), which IC50 (Vasopressin V2 receptor [1]) is on record?
Answer: 39 nM

Question: What about the IC50 (Vasopressin V2 receptor [2]) of the same compound?
Answer: 48 nM

Question: What about the IC50 (Vasopressin V1a receptor [3]) of the same compound?
Answer: 19 nM

Question: What about the IC50 (Vasopressin V1a receptor [4]) of the same compound?
Answer: 29 nM

Question: With O=C(O)CNC(=O)C1=CC2(CC1)CCN(C(=O)c1ccc(NC(=O)c3ccccc3-c3ccccc3)cc1)c1ccccc1C2 (stereo not drawn) as the compound, how does the IC50 (Vasopressin V2 receptor [1]) read?
Answer: 18 nM

Question: And the IC50 (Vasopressin V2 receptor [2])?
Answer: 350 nM

Question: What about the IC50 (Vasopressin V1a receptor [3]) of the same compound?
Answer: 24 nM

Question: What about the IC50 (Vasopressin V1a receptor [4]) of the same compound?
Answer: 78 nM

Question: Which results are given for COC(=O)CNC(=O)C1=CC2(CC1)CCN(C(=O)c1ccc(NC(=O)c3cc(F)ccc3C)cc1)c1ccccc1C2 (stereo not drawn)?
Answer: IC50 (Vasopressin V2 receptor [1]): 10 nM; IC50 (Vasopressin V2 receptor [2]): 440 nM; IC50 (Vasopressin V1a receptor [3]): 7 nM; IC50 (Vasopressin V1a receptor [4]): 135 nM

Question: Which IC50 (Vasopressin V2 receptor [1]) does the source give for Cc1ccc(F)cc1C(=O)Nc1ccc(C(=O)N2CCC3(C=C(C(=O)NCCN4CCCCC4)CC3)Cc3ccccc32)cc1 (stereo not drawn) here?
Answer: 39 nM

Question: What about the IC50 (Vasopressin V2 receptor [2]) of the same compound?
Answer: 48 nM

Question: And the IC50 (Vasopressin V1a receptor [3])?
Answer: 10 nM

Question: What about the IC50 (Vasopressin V1a receptor [21]) of the same compound?
Answer: 16 nM

Question: And the IC50 (Vasopressin V1a receptor [22])?
Answer: 71 nM

Question: And the IC50 (Vasopressin V1a receptor [4])?
Answer: 48 nM

Question: Which results are given for O=C(NCCN1CCCCC1)C1=CC2(CC1)CCN(C(=O)c1ccc(NC(=O)c3ccccc3F)cc1)c1ccccc1C2 (stereo not drawn)?
Answer: IC50 (Vasopressin V2 receptor [1]): > 1000 nM; IC50 (Vasopressin V2 receptor [2]): > 1000 nM
